# Hits are enriched below; roughly 1.9% of the tested compounds scored in any of these assays.
# T cell HTS – modulates CD8 T cell binding to vesicles; response (vesicle binding), % at 7 µM; 2C CD8+ T cell-vesicle binding, flow cytometry; stronger effect = lower value; 330,000 tested, 0.068% active;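 active = response, share of CD8 T cells binding vesicles, and their 90th percentile fluorescence all below set limits, cut at about 80% in these data, passing the limit was not always enough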;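 note: values below 100% mean blocked vesicle binding to the CD8+ T cells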
#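 Assay system – 2C mouse CD8+ T cells · Also added – QL9-loaded Drosophila micro-vesicles · Timing – Cell–vesicle co-incubation 1.5 h at 37 °C, staining 20 min on ice · Signal – flow cytometry of vesicle-bound cells · Measure – percent CD8+ FL2 mean versus row control · Controls – Peptide-free naked vesicles (low) and QL9 vesicles with 0.7% DMSO vehicle (high)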
# IMP-1 inhibitor – blocks Pseudomonas aeruginosa IMP-1 metallo-beta-lactamase; AID 1556; purified IMP-1, nitrocefin hydrolysis, epi-absorbance fluorescence; inhibition, % at 5.6 µM; 290,000 tested, 0.45% active;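 active = inhibition above the mean plus 3 SD of all compounds in the same screening run, cut at about 4.5% in these data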;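 note: 0% = IMP-1 with DMSO and 100% = DMSO wells lacking enzyme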
#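 Material – recombinant IMP-1 enzyme, purified · Amount – IMP-1 0.2 nM before substrate addition · Medium – HEPES buffer pH 7.1 with ZnSO4 and Brij 35 · Timing – 25 °C, 15 min preincubation, 25 min reaction · Measured by – plate fluorescence quenching by hydrolysis product, ex 480/em 530 nm · Read-out – percent enzyme inhibition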
# Fh CTSL1 inh – cathepsin L1 inhibition, PFM18AAP counter-screen. recombinant F. hepatica cathepsin L1, Z-Leu-Arg-MCA fluorescence. inhibition, % at 5.96 µM. 300,000 tested, 0.49% active. AID 1906;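 active = inhibition above the mean of all tested compounds plus 3 SD, set per screening campaign, cut at about 17% in these data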;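 note: 0% = plate median of test compound wells and 100% = 1 µM Z-Phe-Ala-diazomethylketone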
# pCIP destab – compounds decreasing mouse p/CIP protein stability; F442A p/CIP-EGFP cells, EGFP fluorescence, 16 h; decrease of EGFP signal, % at 10 µM; 290,000 tested, 0.01% active; AID 1984;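 active = EGFP signal decrease of at least 30% at 10 µM or well 3 SD below plate mean, unless failing retest; inactive = the rest, including hits failing retest or dose response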
# VIM-2 inh – blocks Pseudomonas aeruginosa VIM-2 metallo-beta-lactamase; purified VIM-2, nitrocefin hydrolysis, epi-absorbance fluorescence; inhibition, % at 5.6 µM; 290,000 tested, 0.89% active;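 active = inhibition above the mean of all tested compounds plus 3 SD, cutoff set per screening run, cut at about 7.5% in these data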;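 note: red hydrolysis product quenches plate fluorescence so inhibitors raise well fluorescence; 0% = enzyme with DMSO and 100% = DMSO without enzyme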
# UBC9 SUMO inh – SUMOylation inhibition | P63279 | HTRF SUMOylation assay, SAE1/SAE2 + UBC9, in vitro | inhibition, % at 35 µM | 290,000 tested, 0.36% active; in the data active = inhibition above about 50%, passing the limit was not always enough
# Target sequence (P63279 whole entry, looked up): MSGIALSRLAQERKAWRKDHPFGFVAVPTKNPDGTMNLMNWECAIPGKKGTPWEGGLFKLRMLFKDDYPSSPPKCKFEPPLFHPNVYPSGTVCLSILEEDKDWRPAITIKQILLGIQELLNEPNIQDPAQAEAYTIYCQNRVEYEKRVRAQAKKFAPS
# * hit, by the source's call; i = inactive; / = not tested or not shown.
SMILES,T cell HTS,IMP-1 inhibitor,Fh CTSL1 inh,pCIP destab,VIM-2 inh,UBC9 SUMO inh
O=c1c2ccccc2oc2cc(-c3ccc(CN4CCOCC4)cc3)ccc12,244,/,/,/,/,/
Cc1ccc(C(=O)NC(C)c2nnc(SCC(=O)NC3CCCC3)n2C)cc1 (stereo not given),552,-3,/,-20,-2,2
CCCS(=O)(=O)N1CCCC(C(=O)NCCCN2CCN(c3ccc(F)cc3)CC2)C1 (stereo not given),200,5.4*,7,-11,-1,0
COc1ccccc1-n1cnc(N)c1C(=O)c1ccccc1,163,-2,19*,-14,-2,15
COc1ccc2ccccc2c1/C=N/NC(=O)c1cccc(C)c1,788,/,18*,/,/,/
COCCNC(=S)N(CCc1c(C)[nH]c2ccc(F)cc12)Cc1ccco1,221,-2,-1,2,-1,-12
COC(=O)c1c(C(=O)OC)c2cc(C(=O)c3ccccc3)ccn2c1Cl,156,-6,4,-9,7,-4
COc1ccc(CCn2c(=N)c(C(=O)NC3CCCC3)cc3c(=O)n4ccccc4nc32)cc1OC,478,-2,2,-6,10*,-3
CCOc1ccc(C(=O)N2CCN(S(=O)(=O)c3cccs3)CC2)c(OCC)c1,809,-1,-2,-6,0,-6
O=C1CN(C(=O)c2ccc(Cl)c([N+](=O)[O-])c2)c2ccccc2N1,207,-5,/,-3,-1,3
COc1ccc(C)c2sc(N(CCN(C)C)C(=O)/C=C/c3cccs3)nc12,237,1,0,2,1,2
O=C(O)C1C2CCCCC2=C2CCCCC2C1C(=O)c1ccccc1 (stereo not given),265,1,-1,-4,6,24
CCOC(=O)C1CCN(C(=O)c2cc3ccccc3oc2=O)CC1,280,-2,3,3,-3,-2
Cc1ccc2c(C(=O)CN3CCC(C(N)=O)CC3)c(C)[nH]c2c1,302,-3,5,3,-2,12
CN1CCN(C(=O)CCCN2C(=O)/C(=C/c3cccc(Br)c3)SC2=S)CC1,/,2,/,-6,12*,0
O=C(O)c1ccccc1OCc1ccccc1Br,219,1,-2,1,9.1*,-6
CC1(C)CN(c2ccsc2C(=O)O)C1=O,213,1,26*,-2,0,-12
O=C(CNC(=O)c1ccccc1)NCCc1ccc(O)c(O)c1,545,-4,-1,-5,-3,-1
COCCn1c(=N)c(S(=O)(=O)c2ccc(F)cc2)cc2c(=O)n3cccc(C)c3nc21,203,-3,-4,-4,8.9*,8
COc1ccc(C2=[N+](C)CCn3cccc32)c(OC)c1,198,7.2*,6,-22,3,14
Cc1ccc(NC(=O)Nc2nnc(-c3ccncc3)s2)cc1C,358,-1,-2,-13,2,73*
CC(=O)Nc1cccc2c1C(=O)N(c1cccc(C)c1)C2=O,171,2,1,-3,0,16
Nc1ccc(-n2nc3ccccc3n2)cc1,354,/,5,/,/,/
COCCn1c(SCC(=O)Nc2ccc3c(c2)OCCO3)nnc1C(C)C,355,-3,-2,0,-6,4
COc1cnc(-c2ccccn2)nc1Sc1ccc(Cl)cc1,936,-4,2,-11,-3,15
SMILES,T cell HTS,IMP-1 inhibitor,Fh CTSL1 inh,pCIP destab,VIM-2 inh,UBC9 SUMO inh
CC[C@@H](C)C(NC(=O)OC(C)(C)C)c1cn([C@@H](Cc2cc3ccccc3[nH]2)C(=O)N2CCN(C(=O)OC(C)(C)C)CC2)nn1 (stereo not given in full),112,-1,4,-1,-4,-5
CC(Oc1ccc(Cl)cc1Cl)C(=O)OCC(=O)c1c(N)n(C)c(=O)n(C)c1=O (stereo not given),284,/,/,/,/,/
COCc1ccc(C(=O)N2CCCCC2C(=O)Nc2ccc(-n3nc(C)cc3C)cc2)o1 (stereo not given),276,-2,1,-17,-2,-10
O=C(/C=C/c1ccco1)NC(=S)Nc1ccc(N2CCCC2)cc1,0,1,0,-6,0,60*
CCn1cc(/C=C(\NC(=O)c2ccccc2F)C(=O)NCCN2CCOCC2)c2ccccc21,434,-3,3,-7,-3,-3
CC(C)(C)CC(=O)N1CCN(c2ccc(S(=O)(=O)N3CCOCC3)cc2[N+](=O)[O-])CC1,294,/,/,/,/,/
CCOC(=O)C1=C(C)C(c2ccc(OC)cc2)NC(=S)N1 (stereo not given),516,-3,17*,-1,-4,26
S=c1[nH]nc(COc2ccc3c(c2)OCO3)n1-c1ccccc1,213,-3,1,-13,-3,24
CN(C)c1ccc(N=Cc2nc(-c3ccccc3)oc2OC(=O)c2cccc(Br)c2)cc1,64,-5,24*,-4,-3,-3
Cc1ccc(NS(=O)(=O)c2ccc3c(c2)n(C)c(=O)n3C)cc1C,323,-2,18*,-10,-3,11
C=CCC1NS(=O)(=O)OCC1NC(=O)OCC(Cl)(Cl)Cl (stereo not given),595,-2,20*,-4,-4,0
O=C(Nc1nc2c(F)cc(F)cc2s1)c1ccc([N+](=O)[O-])o1,643,-4,-1,-16,-2,-4
CCCCN(Cc1ccco1)C(=O)c1cc2c(=O)[nH]c3ccc(C)cc3c2s1,302,-4,5,-7,7,21
Cc1cccc(C)c1OCc1nnc(SCC(=O)NCc2ccccc2)o1,376,-2,21*,-6,-2,3
O=C(O)c1cccc2cc(-c3ccccc3)oc(=O)c12,207,4.8*,2,-7,5,26
O=C(Nc1ccc2nc3ccccc3nc2c1)c1ccc(Br)cc1,312,-2,0,3,-1,57*
COc1cc(OC)c(/C=N/NC(=O)c2ccc(NC(C)=O)cc2)cc1Br,/,-2,/,-4,0,50*
COc1cccc(NC(=S)N2CCC(c3ccc(C)cc3)C2)c1 (stereo not given),19,-4,0,-21,-3,-5
O=C(CC(c1ccco1)C1CCCCC1=O)c1ccccc1 (stereo not given),219,-2,52*,8,0,2
COc1ccccc1-c1n[nH]c(=S)n1N,350,-3,-2,4,1,22
Cc1ccc2c(c1)c(=O)c1c3n2CCN(C(=O)CCl)C3CC1 (stereo not given),505,-2,77*,10,-1,47
O=C(/C=C/c1ccc([N+](=O)[O-])cc1)NCc1ccccn1,370,0,5,-8,-2,-4
CCCc1cc(C(=O)Nc2ccc(C(C)=O)cc2)no1,553,-1,17*,-11,-6,-9
CN(CC(=O)Nc1c(Cl)cccc1Cl)C(=O)c1cc2ccccc2cc1O,438,/,4,/,/,/
